# According to ChEMBL document CHEMBL1140158, “Soluble 3',6-substituted indirubins with enhanced selectivity toward glycogen synthase kinase -3 alter circadian period” (J Med Chem, 2008):
# Calls of active or inactive are those of the source. The calls are words filed in the database; no cut-off is given here.
# Assays:
# [1] = Solubility in water; assay type: physicochemical
# Procedure, shortened: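 Excess solid in double-distilled water was sonicated 5 min, then stirred overnight to equilibrium at 25 ± 0.1 °C and centrifuged. Supernatant absorbance was read at 515–518 nm and quantified against per-compound standard reference curves.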
# [2] = Dissociation constant, pKa of the compound; assay type: physicochemical
# [3] = Lipophilicity, log D of the compound; assay type: physicochemical; conditions: octanol/water
# [4] = Inhibition of human recombinant CDK5/p25 expressed in Escherichia coli
# SH-SY5Y = test: Cytotoxicity against human SH-SY5Y cells after 48 hrs by MTS reduction assay; assay type: cell-based
# [5] = test system: Glycogen synthase kinase-3 (Sus scrofa); test: Inhibition of pig GSK3alpha/beta
# [6] = biological target: T1, Glycogen synthase kinase-3 (Homo sapiens, UniProt P49840+P49841); test: Inhibition of GSK3-mediated beta-catenin phosphorylation in human SH-SY5Y cells in presence of MG132 by ELISA
# T1 sequence (P49840 whole entry, looked up): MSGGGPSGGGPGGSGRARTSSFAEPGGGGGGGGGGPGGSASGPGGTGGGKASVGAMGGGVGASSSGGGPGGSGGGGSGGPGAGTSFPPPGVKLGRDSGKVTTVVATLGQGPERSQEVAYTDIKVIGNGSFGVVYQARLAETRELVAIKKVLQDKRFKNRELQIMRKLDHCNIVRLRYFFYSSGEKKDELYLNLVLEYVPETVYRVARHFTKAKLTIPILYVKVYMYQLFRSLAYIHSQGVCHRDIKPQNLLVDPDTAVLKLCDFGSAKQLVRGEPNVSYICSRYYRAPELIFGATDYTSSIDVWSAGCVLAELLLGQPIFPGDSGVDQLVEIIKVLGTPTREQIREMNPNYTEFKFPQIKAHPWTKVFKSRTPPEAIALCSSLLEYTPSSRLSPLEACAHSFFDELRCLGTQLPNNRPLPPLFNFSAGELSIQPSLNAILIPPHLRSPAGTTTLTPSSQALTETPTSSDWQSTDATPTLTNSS
# T1 sequence (P49841 whole entry, looked up): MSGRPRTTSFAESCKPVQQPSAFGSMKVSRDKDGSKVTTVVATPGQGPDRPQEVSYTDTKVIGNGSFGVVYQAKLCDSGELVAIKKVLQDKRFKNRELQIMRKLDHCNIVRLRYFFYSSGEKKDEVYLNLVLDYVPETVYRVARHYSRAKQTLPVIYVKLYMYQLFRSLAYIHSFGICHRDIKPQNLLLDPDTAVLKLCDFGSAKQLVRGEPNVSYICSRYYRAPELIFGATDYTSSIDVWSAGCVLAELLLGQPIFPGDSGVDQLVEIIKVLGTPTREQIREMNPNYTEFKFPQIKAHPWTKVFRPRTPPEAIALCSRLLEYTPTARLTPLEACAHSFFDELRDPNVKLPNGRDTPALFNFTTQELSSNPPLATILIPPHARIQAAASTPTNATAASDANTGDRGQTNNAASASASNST
# [7] = biological target: T1, Glycogen synthase kinase-3; test: Inhibition of GSK3-mediated beta-catenin phosphorylation in human SH-SY5Y cells in presence of MG132 by Western blot analysis
# Rat1 = test: Effect on circadian rhythm in Pper2::Fluc transfected Rat1 cells assessed as shortening of period length at 10 uM; assay type: functional, cell-based; conditions: Rattus norvegicus
# Procedure, shortened: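 Rat-1 fibroblasts stably carrying PPer2::Fluc, grown to confluence, synchronized with 0.1 μM dexamethasone (1 h in Experimental, 2 h in legend), then moved to phenol-red-free assay medium with 0.1 mM luciferin. Compounds at 10 μM added before dish sealing and left continuously; DMSO solvent control. Luminescence recorded 4–5 days or more; period derived by regression analysis.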
SMILES,solubility thermodynamic [1] [µg/mL],pKa [2],logD [3],IC50 [4] [µM],"IC50 (SH-SY5Y; Homo sapiens, SH-SY5Y, 48 h) [µM]",IC50 [5] [µM],also measured
CN(C)CCO/N=C1/C(=C2/C(=O)Nc3cc(Br)ccc32)Nc2ccccc21.Cl,141,8.59,1.69,–,–,–,–
CCN(CC)CCO/N=C1/C(=C2/C(=O)Nc3cc(Br)ccc32)Nc2ccccc21.Cl,192,9.38,1.19,0.04,> 100,0.027,–
CN1CCN(CCO/N=C2/C(=C3/C(=O)Nc4cc(Br)ccc43)Nc3ccccc32)CC1,–,–,–,0.4,–,0.007,–
O=C1Nc2cc(Br)ccc2/C1=C1/Nc2ccccc2/C1=N\OCCBr,–,–,–,> 10,> 100,0.14,–
O=C1Nc2cc(Br)ccc2/C1=C1/Nc2ccccc2/C1=N\OCC(O)CO (stereo unspecified),–,–,–,0.025,0.94,0.034,–
O=C1Nc2cc(Br)ccc2/C1=C1/Nc2ccccc2/C1=N\OCCN1CCN(CCO)CC1,–,–,–,–,–,–,IC50 [6]: 0.7 µM
O=C1Nc2cc(Br)ccc2/C1=C1/Nc2ccccc2/C1=N\OCCN1CCNCC1,–,–,–,–,–,–,IC50 (SH-SY5Y; sh-sy5y): 13.2 µM; IC50 [6]: 0.15 µM
Cl.O=C1Nc2cc(Br)ccc2/C1=C1/Nc2ccccc2/C1=N\OCCN(CCO)CCO,–,–,–,–,–,–,IC50 [6]: 0.32 µM
Cl.Cl.O=C1Nc2cc(Br)ccc2/C1=C1/Nc2ccccc2/C1=N\OCCN1CCN(CCO)CC1,1140,7.65,1.41,–,–,–,–
COCCN1CCN(CCO/N=C2/C(=C3/C(=O)Nc4cc(Br)ccc43)Nc3ccccc32)CC1.Cl.Cl,570,7.47,1.9,0.4,> 100,0.02,–
O=C1Nc2cc(Br)ccc2/C1=C1/Nc2ccccc2/C1=N\OCCN1CCCC1,–,–,–,0.13,–,0.026,IC50 (SH-SY5Y; sh-sy5y): 5.5 µM
Cl.Cl.O=C1Nc2cc(Br)ccc2/C1=C1/Nc2ccccc2/C1=N\OCCN1CCNCC1,1610,8.85,-0.87,0.18,–,–,IC50 (SH-SY5Y; sh-sy5y): 5.9 µM; IC50 [6]: 0.22 µM
O=C1Nc2cc(Br)ccc2/C1=C1/Nc2ccccc2/C1=N\OCCN1CCN(CCOCCO)CC1 [listing 1 of 2 here],–,–,–,0.31,–,0.014,IC50 [6]: 2.9 µM
Cn1c(O)c(-c2[nH]c3ccccc3c2N=O)c2ccc(Br)cc21,–,–,–,–,–,–,Activity [7]: inactive
O=C1Nc2cc(Br)ccc2/C1=C1/Nc2ccccc2/C1=N\OCCN(CCO)CCO,–,–,–,–,6.6,–,–
CN1CCN(CCO/N=C2/C(=C3/C(=O)Nc4cc(Br)ccc43)Nc3ccccc32)CC1.Cl.Cl,1500,7.65,1.74,0.3,5.4,0.005,–
COCCN1CCN(CCO/N=C2/C(=C3/C(=O)Nc4cc(Br)ccc43)Nc3ccccc32)CC1,–,–,–,0.5,–,0.011,–
CCN(CC)C(=O)O/N=C1/C(=C2/C(=O)Nc3cc(Br)ccc32)Nc2ccccc21,–,–,–,10,> 100,0.03,–
Cl.Cl.O=C1Nc2cc(Br)ccc2/C1=C1/Nc2ccccc2/C1=N\OCCN1CCN(CCOCCO)CC1,4250,7.58,1.46,0.33,97.6,0.033,–
CN(CCO/N=C1/C(=C2/C(=O)Nc3cc(Br)ccc32)Nc2ccccc21)CC(O)CO (stereo unspecified),–,–,–,0.24,5.8,0.067,–
O=C1Nc2cc(Br)ccc2/C1=C1/Nc2ccccc2/C1=N\OCCN1CCN(CCOCCO)CC1 [listing 2 of 2 here],–,–,–,–,–,–,Activity (Rat1): Active
Cl.O=C1Nc2cc(Br)ccc2/C1=C1/Nc2ccccc2/C1=N\OCCN1CCCC1,195,9.18,1.16,0.1,4.2,0.054,–
O=C1Nc2cc(Br)ccc2/C1=C1/Nc2ccccc2/C1=N\OCCO,–,–,–,> 10,> 100,–,–
CCN(CC)CCO/N=C1/C(=C2/C(=O)Nc3cc(Br)ccc32)Nc2ccccc21,–,–,–,0.02,–,0.035,IC50 (SH-SY5Y; sh-sy5y): 78 µM
